What was measured:
Format in all cases: cell-based, human
[1] = tested on: CCRF-CEM; test: NCI in vitro five dose anticancer assay; settings: 48 h
[2] = tested on: HL-60(TB); test: NCI in vitro five dose anticancer assay
[3] = tested on: MOLT-4; test: NCI in vitro five dose anticancer assay
[4] = tested on: RPMI-8226; test: NCI in vitro five dose anticancer assay
[5] = tested on: A549/ATCC; test: NCI in vitro five dose anticancer assay
[6] = tested on: EKVX; test: NCI in vitro five dose anticancer assay; settings: 48 h
[7] = tested on: HOP-92; test: NCI in vitro five dose anticancer assay
[8] = tested on: NCI-H226; test: NCI in vitro five dose anticancer assay
[9] = tested on: NCI-H322M; test: NCI in vitro five dose anticancer assay; settings: 48 h
[10] = tested on: NCI-H522; test: NCI in vitro five dose anticancer assay
[11] = tested on: COLO 205; test: NCI in vitro five dose anticancer assay
[12] = tested on: HCC-2998; test: NCI in vitro five dose anticancer assay
[13] = tested on: SF-295; test: NCI in vitro five dose anticancer assay
[14] = tested on: SNB-19; test: NCI in vitro five dose anticancer assay
[15] = tested on: SNB-75; test: NCI in vitro five dose anticancer assay
[16] = tested on: MALME-3M; test: NCI in vitro five dose anticancer assay; settings: 48 h
[17] = tested on: MDA-MB-435; test: NCI in vitro five dose anticancer assay
[18] = tested on: SK-MEL-2; test: NCI in vitro five dose anticancer assay
[19] = tested on: UACC-257; test: NCI in vitro five dose anticancer assay
[20] = tested on: OVCAR-3; test: NCI in vitro five dose anticancer assay
[21] = tested on: 786–0; test: NCI in vitro five dose anticancer assay
[22] = tested on: A498; test: NCI in vitro five dose anticancer assay
[23] = tested on: SN12C; test: NCI in vitro five dose anticancer assay; settings: 48 h
[24] = tested on: TK-10; test: NCI in vitro five dose anticancer assay
[25] = tested on: UO-31; test: NCI in vitro five dose anticancer assay
[26] = tested on: MCF7; test: NCI in vitro five dose anticancer assay
[27] = tested on: HS 578T; test: NCI in vitro five dose anticancer assay; settings: 48 h
[28] = tested on: T-47D; test: NCI in vitro five dose anticancer assay; settings: 48 h
[29] = tested on: full NCI panel of 60 cell lines; test: NCI in vitro one dose anticancer assay; settings: 48 h
In short: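 NCI protocol. Test compound added once at 10−5 M to ~60 human tumour lines from nine subpanels. Incubated 48 h at 37 °C, 5% CO2, 95% air, 100% relative humidity. Endpoint by sulforhodamine B protein staining with spectrophotometric absorbance. Growth of treated cells reported as percent of untreated cells.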

[30] = tested on: KG-1a; test: MTT anti-proliferative assay; settings: Homo sapiens, KG-1a, 24 h, read-out: IC50 ± SD, KG-1a
[31] = tested on: IL-6; test: IL-6 ELISA in K-562 cells
In short: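 K-562 cells exposed 24 h to vehicle (DMSO), test compound at 10 μM or dexamethasone (positive control). IL-6 secreted into cell-free supernatant quantified by human IL-6 ELISA kit. Expressed as % of vehicle control, mean ± SD of three independent experiments, each in triplicate. Time course: in 12-well plates, medium changed when compound (10 μM) added, and media sampled at 0, 1, 4, 8, 12, 24, 48 h.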

[32] = Non-Small Cell Lung Cancer, five dose, SRB

`COc1ccc(C=CC(=O)c2ccc(NC(=O)CSc3nnc(-c4cc(OC)c(OC)c(OC)c4)o3)cc2)cc1` [Compound 8v, N-(4-(3-(4-Methoxyphenyl)acryloyl)phenyl)-2-((5-(3,4,5-trimethoxy-phenyl)-1,3,4-oxadiazol-2-yl)thio)acetamide] gave a GI50 ([1]; Homo sapiens) of 1.84 µM, a TGI ([1]; Leukemia, five dose, SRB) of 4.56 µM and a TGI ([2]; HL-60(TB), Leukemia, five dose, 48 h, SRB) of 4.10 µM. It also gave a GI50 ([2]; Homo sapiens, HL-60, 48 h) of 2 µM, a GI50 ([3]; Homo sapiens, MOLT-4, 48 h) of 2.05 µM and a TGI ([3]; MOLT-4, Leukemia, five dose, 48 h, SRB) of 5.27 µM. It also gave a GI50 ([4]; Homo sapiens, RPMI-8226, 48 h) of 1.73 µM, a TGI ([4]; RPMI-8226, Leukemia, five dose, 48 h, SRB) of 4.31 µM and a TGI ([5]; A549/ATCC, Non-Small Cell Lung Cancer, five dose, 48 h, SRB) of 3.53 µM. For the same compound, the GI50 ([5]; Homo sapiens, A549, 48 h) was 1.84 µM, the GI50 ([6]; Homo sapiens) was 1.79 µM and the TGI [6, 32] was 3.98 µM. It also gave a TGI ([7]; HOP-92, Non-Small Cell Lung Cancer, five dose, 48 h, SRB) of 4.23 µM, a GI50 ([7]; Homo sapiens, HOP-92, 48 h) of 1.93 µM and a GI50 ([8]; Homo sapiens, NCI-H226, 48 h) of 2.67 µM. For the same compound, the TGI ([8]; NCI-H226, Non-Small Cell Lung Cancer, five dose, 48 h, SRB) was 5.69 µM, the GI50 ([9]; Homo sapiens) was 1.59 µM and the TGI [9, 32] was 2.98 µM. The GI50 ([10]; Homo sapiens, NCI-H522, 48 h) was 1.55 µM, the TGI ([10]; NCI-H522, Non-Small Cell Lung Cancer, five dose, 48 h, SRB) was 3.21 µM and the TGI ([11]; COLO 205, Colon Cancer, five dose, 48 h, SRB) was 3.84 µM. For the same compound, the GI50 ([11]; Homo sapiens, COLO 205, 48 h) was 1.94 µM, the TGI ([12]; HCC-2998, Colon Cancer, five dose, 48 h, SRB) was 3.65 µM and the GI50 ([12]; Homo sapiens, HCC 2998, 48 h) was 1.88 µM. For the same compound, the GI50 ([13]; Homo sapiens, SF-295, 48 h) was 1.77 µM, the TGI ([13]; SF-295, CNS cancer, five dose, 48 h, SRB) was 3.35 µM and the GI50 ([14]; Homo sapiens, SNB-19, 48 h) was 1.78 µM. It also gave a TGI ([14]; SNB-19, CNS cancer, five dose, 48 h, SRB) of 3.56 µM, a GI50 ([15]; Homo sapiens, SNB-75, 48 h) of 1.47 µM and a TGI ([15]; SNB-75, CNS cancer, five dose, 48 h, SRB) of 3.15 µM. For the same compound, the GI50 ([16]; Homo sapiens, Malme-3M) was 1.68 µM, the TGI ([16]; MALME-3M, Melanoma, five dose, SRB) was 3.45 µM and the GI50 ([17]; Homo sapiens, MDA-MB-435, 48 h) was 1.7 µM. It also gave a TGI ([17]; MDA-MB-435, Melanoma, five dose, 48 h, SRB) of 3.40 µM, a GI50 ([18]; Homo sapiens, SK-MEL-2, 48 h) of 1.79 µM and a TGI ([18]; SK-MEL-2, Melanoma, five dose, 48 h, SRB) of 4.82 µM. It also gave a GI50 ([19]; Homo sapiens, UACC-257, 48 h) of 2.16 µM, a TGI ([19]; UACC-257, Melanoma, five dose, 48 h, SRB) of 4.69 µM and a GI50 ([20]; Homo sapiens, OVCAR-3, 48 h) of 1.78 µM. The TGI ([20]; OVCAR-3, Ovarian Cancer, five dose, 48 h, SRB) was 3.38 µM, the TGI ([21]; 786–0, Renal Cancer, five dose, 48 h, SRB) was 3.36 µM and the GI50 ([21]; Homo sapiens, 786-0, 48 h) was 1.7 µM. The TGI ([22]; A498, Renal Cancer, five dose, 48 h, SRB) was 23.60 µM, the GI50 ([22]; Homo sapiens, A498, 48 h) was 11 µM and the GI50 ([23]; Homo sapiens) was 1.83 µM. For the same compound, the TGI ([23]; Renal Cancer, five dose, SRB) was 3.57 µM, the GI50 ([24]; Homo sapiens, TK-10, 48 h) was 1.52 µM and the TGI ([24]; TK-10, Renal Cancer, five dose, 48 h, SRB) was 3.03 µM. The GI50 ([25]; Homo sapiens, UO-31, 48 h) was 1.46 µM, the TGI ([25]; UO-31, Renal Cancer, five dose, 48 h, SRB) was 2.97 µM and the GI50 ([26]; Homo sapiens, MCF7, 48 h) was 1.27 µM. The TGI ([26]; MCF7, Breast cancer, five dose, 48 h, SRB) was 3.68 µM, the TGI ([27]; HS 578T, Breast cancer, five dose, SRB) was 7.76 µM and the GI50 ([27]; Homo sapiens, Hs-578T) was 2.65 µM. For the same compound, the GI50 ([28]; Homo sapiens, T47D) was 2.05 µM, the TGI ([28]; T-47D, Breast cancer, five dose, SRB) was 5.08 µM and the “number of cell lines with complete cell death” value ([29]; 10 μM, SRB) was 45. For the same compound, the inhibition at 10 µM ([29]; Homo sapiens, 60 cell, read-out: Mean growth inhibition %) was 132%, the IC50 [30] was 3.45 ± 0.25 µM and the activity at 10 µM ([31]; Homo sapiens, K562, 24 h, read-out: IL-6 protein levels (% of control)) was 20%. The “IL-6 levels after 48 h” value ([31]; K-562 cells, 10 μM, time course) was “still downregulated” and the “time of initial downregulation of IL-6 protein levels after treatment” value ([31]; K-562 cells, 10 μM, time course 0-48 h) was 8 h.

Source: paper PMC6923798 (Bioorganic chemistry, 2018)
